The values below come from ChEMBL document CHEMBL3351603, “Design of a hydrogen peroxide-activatable agent that specifically targets cancer cells” (Bioorg Med Chem, 2014).

pIC50: −log10 of the molar value.

A short description of data set [1]: Cytotoxicity against human MA9.3 cells after 48 hrs by MTT assay. It counts as functional, cell-based. Summed up: (§1)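 Cells seeded at 4 × 10^4/well and held overnight at 37°C. Exposed 48 h to freshly dissolved compound. Cells were then pelleted, the medium replaced with fresh medium holding MTT (5 mg/mL stock), and incubated 4 h. Formazan dissolved in DMSO and read at 575 nm. IC50 from a four-parameter sigmoid fit. Triplicates, assay run twice. MA9.3RAS (MLL-AF9 + NrasG12D-transformed CD34+ cells) grown in IMDM with 20% bovine calf serum. Cord-blood CD34+ cells grown in the same medium plus SCF, IL-3, IL-6, Flt-3L and TPO.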
In general terms: Tetrazolium assays rely on reduction of a dye to a coloured formazan, in cell work by metabolically active cells.

Data set [2] in a line: Selectivity ratio of IC50 for human primary CD34+ blood stem cells to IC50 for human MA9.3 cells. The conditions noted are these: primary CD34+ blood stem cells versus MA9.3 cells, read-out: Ratio IC50.
The next data set is filed under the species Homo sapiens. Kind of data set: Decrease in ROS level in human MA9.3 cells at 20 uM DCF fluorescence assay. It counts as functional, cell-based. The conditions noted are these: TDE = time-dependent effect. Summed up:
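Actively growing MA9.3RAS cells suspended in 1× HBSS at 4×10^5 cells/ml. DCF-DA added to 10 μM final, with HBSS alone as blank. Compound added in HBSS to 20 μM final. Plate held at 37°C and fluorescence (ex 485/em 535 nm) read every 15 min for 1 h, with light exposure limited. Mean ± SD of six replicates, unpaired t-test.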

Data set [3] is described as follows: Cytotoxicity against human CD34-positive blood stem/progenitor cells after 48 hrs by MTT assay. It counts as cell-based. Summed up:
as §1

Data set [4] is described as follows: Decrease in ROS level in human MA9.3 cells assessed as fluorescence intensity at 20 uM DCF fluorescence assay (reference value: 1.06 +/- 0.13 no_unit). It counts as functional.
A short description of data set [5]: Decrease in KEAP1 protein expression in human MA9.3 cells at 20 uM after 24 hrs relative to control.

For `NC1=CC(=O)C=CC1=O`, in data set [1], the pIC50 – broadly, −log10 of the IC50, conventionally taken in molar units – is 4.80.

`C=C1C(=O)O[C@@H]2[C@H]3O[C@]3(C)CC/C=C(\C)CC[C@@H]12` gave a pIC50 in data set [1] of 5.52. In addition, the selectivity ratio in data set [2] came out at 2.1.

As for `CN(CC(=O)Nc1cc(O)ccc1O)c1ccccc1`, in data set [1], the pIC50 is 5.22. Moreover, in data set [2], the selectivity ratio was 2.

In the case of `CN(CC(=O)Nc1cccc(O)c1)c1ccccc1`, the pIC50 in data set [1] was less than 4.00.

As to `O=C(CNC1CCCCC1)Nc1cc(O)ccc1O`, the Activity entry in the data set filed under Homo sapiens was “tde”; in data set [3], “Non-toxic”. In data set [1], this compound gave a pIC50 of 5.70. Also, the selectivity ratio in data set [2] came to 11.5. Further, the Flu intensity in data set [4] was 4.31. The Ratio in data set [5] turned out to be 0.65.

Compound `O=C(CSc1ccccc1)Nc1cc(O)ccc1O` showed a pIC50 in data set [1] of 5.30.

`COc1ccc(OC)c(NC(=O)CN(C)c2ccccc2)c1` gave a pIC50 in data set [1] of less than 4.00.

In data set [1], `CC(=O)Nc1cc(O)ccc1O` gave a pIC50 of 4.46.

In turn, `O=C(COc1ccccc1)Nc1cc(O)ccc1O` had a pIC50 in data set [1] of 5.52.

Consider `COc1cc(/C=C/C(=O)N2CCC=CC2=O)cc(OC)c1OC` [PIPLARTINE], for which the pIC50 in data set [1] is 5.70. Moreover, in data set [2], the selectivity ratio turned out to be 3.7.

In the case of `CN(CC(=O)Nc1cc(O)ccc1O)C1CCCCC1`, the pIC50 in data set [1] was 5.05. The selectivity ratio in data set [2] worked out at 3.8.

Compound `O=C(CNc1ccccc1)Nc1cc(O)ccc1O` showed a pIC50 in data set [1] of 4.89.

On to `CN(CC(=O)Nc1ccccc1O)c1ccccc1`, for which, in data set [1], the pIC50 is less than 4.00.

In data set [1], `O=C(CO)Nc1cc(O)ccc1O` had a negative-log IC50 (pIC50) of 4.92.

Compound `CCCN(C)CC(=O)Nc1cc(O)ccc1O` gave a pIC50 in data set [1] of 4.74.

Regarding `CN(CC(=O)NC1=CC(=O)C=CC1=O)c1ccccc1`, the pIC50 in data set [1] was 4.68.
